pIC50: −log10 of the molar value.
Key:
Trypanosoma brucei [1] = experiment: Antiparasitic activity against Trypanosoma brucei BSF after 3 days by Alamar blue assay; type: functional, organism-based; details: 72 h
How it was run: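 BSF trypomastigotes (MITat 427, clone 221a) were seeded at 1 × 10^3 ml−1 in modified Iscove's medium with tetracycline-free FCS, across a range of compound concentrations. Plates ran 3 days at 37°C, then Alamar blue was added for 16 h. Fluorescence was read at ex 530/em 585 nm and IC50 determined.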

THP-1 = experiment: Cytotoxicity against human THP1 cells after 6 days by Alamar blue assay; type: cell-based; details: THP-1, 144 h
How it was run: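 THP-1 cells were grown in RPMI 1640 with 10% tetracycline-free FCS and 20 mM HEPES. They were seeded at 1 × 10^4 ml−1 across a range of compound concentrations and incubated 6 days at 37°C, 5% CO2.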

[2] = Therapeutic index, ratio of IC50 against human THP1 cells to IC50 against Trypanosoma brucei; type: cell-based, THP-1; details: read-out: Ratio IC50
How it was run: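 Index was calculated as THP-1 IC50 divided by T. brucei BSF IC50. THP-1 IC50 came from 6-day Alamar blue assays, and parasite IC50 from 3-day Alamar blue assays, both at 37°C.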

Trypanosoma brucei [3] = details: 100 uM
Trypanosoma brucei [4] = system: Trypanosoma brucei
Trypanosoma brucei [5] = system: Trypanosoma brucei; remark: listed apart in the source
Trypanosoma brucei [6] = experiment: Antiparasitic activity against Trypanosoma brucei BSF overexpressing NTR gene after 3 days by Alamar blue assay; type: functional, organism-based; details: 72 h
How it was run: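 Parasite lines were heterozygous NTR+/− (kept on 2 μg ml−1 puromycin) or TbNTR-overexpressing (kept on 2.5 μg ml−1 hygromycin plus 1 μg ml−1 phleomycin). Tetracycline at 1 μg ml−1 was added for induction where appropriate. Cells were seeded at 1 × 10^3 ml−1 and grown 3 days at 37°C, followed by Alamar blue for 16 h. Fluorescence IC50s were compared with control cells.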

| SMILES | pIC50 (Trypanosoma brucei [1]) | pIC50 (THP-1) | selectivity ratio [2] | Vmax (Trypanosoma brucei [3]) [nmol/min] | Km (Trypanosoma brucei [4]) [µM] | kcat/Km (Trypanosoma brucei [5]) [M⁻¹ s⁻¹] | pIC50 (Trypanosoma brucei [6]) |
| --- | --- | --- | --- | --- | --- | --- | --- |
| NP(=O)(OCc1ccccc1[N+](=O)[O-])N(CCCl)CCCl (configuration not stated) | 5.74 | 4.19 | 36 |  |  |  |  |
| NP(=O)(OCc1ccc([N+](=O)[O-])cc1F)N(CCCl)CCCl (configuration not stated) | 6.57 | 4.69 |  |  |  |  |  |
| COc1cc(COP(N)(=O)N(CCCl)CCCl)ccc1[N+](=O)[O-] (configuration not stated) | 5.74 | 4.19 | 36 |  |  |  |  |
| O=[N+]([O-])c1ccc([C@@H]2CCN[P@](=O)(N(CCCl)CCCl)N2)cc1 | 5.74 | 4.19 | 36 |  |  |  |  |
| O=[N+]([O-])c1ccc([C@@H]2CCN[P@@](=O)(N(CCCl)CCCl)O2)cc1 | 5.74 | 4.19 | 36 |  |  |  |  |
| NP(=O)(OCc1c(F)cc([N+](=O)[O-])cc1F)N(CCCl)CCCl (configuration not stated) | 8.15 | 5.16 |  |  |  |  |  |
| NP(=O)(OCc1ccc([N+](=O)[O-])cc1)N(CCCl)CCCl (configuration not stated) | 5.47 | 4.18 |  |  |  |  |  |
| CC(OP(N)(=O)N(CCCl)CCCl)c1ccc([N+](=O)[O-])cc1 (configuration not stated) | 5.74 | 4.19 | 36 |  |  |  |  |
| COc1cc([N+](=O)[O-])ccc1COP(N)(=O)N(CCCl)CCCl (configuration not stated) | 5.92 | 4.47 | 28 |  |  |  |  |
| NP(=O)(OCc1ccc([N+](=O)[O-])cc1Cl)N(CCCl)CCCl (configuration not stated) | 8.10 | 5.00 |  |  |  |  |  |
| O=[N+]([O-])c1ccc([C@@H]2CCN[P@@](=O)(N(CCCl)CCCl)N2)cc1 | 5.74 | 4.19 | 36 |  |  |  |  |
| NP(=O)(OCc1ccc([N+](=O)[O-])c(F)c1)N(CCCl)CCCl (configuration not stated) | 5.49 | 4.75 | 6 |  |  |  |  |
| NP(=O)(OCc1cccc([N+](=O)[O-])c1)N(CCCl)CCCl (configuration not stated) | 5.74 | 4.19 | 36 |  |  |  |  |
| CC1CS(=O)(=O)CCN1/N=C/c1ccc([N+](=O)[O-])o1 (configuration not stated) [NIFURTIMOX] | 5.74 | 4.19 | 36 | 423 | 53.1 | 3.4 |  |
| Nc1nc(N)nc(Nc2ccc([As]3SCC(CO)S3)cc2)n1 (configuration not stated) [MELARSOPROL] |  |  |  |  |  |  | 5.40 |
| CC(C)(C(=O)N[C@@H]1CCN[P@](=O)(N(CCCl)CCCl)O1)c1ccccc1[N+](=O)[O-] | 5.74 | 4.19 | 36 |  |  |  |  |
| CC(C)(C(=O)N[C@@H]1CCN[P@@](=O)(N(CCCl)CCCl)O1)c1ccccc1[N+](=O)[O-] | 5.74 | 4.19 | 36 |  |  |  |  |
| O=[N+]([O-])c1ccc([C@@H]2CCO[P@@](=O)(N(CCCl)CCCl)N2)cc1 | 5.74 | 4.19 | 36 |  |  |  |  |
| NP(=O)(OCc1ccc([N+](=O)[O-])cc1C(F)(F)F)N(CCCl)CCCl (configuration not stated) | 6.83 | 4.72 |  |  |  |  |  |
| Cc1cc(COP(N)(=O)N(CCCl)CCCl)ccc1[N+](=O)[O-] (configuration not stated) | 5.74 | 4.19 | 36 |  |  |  |  |
| O=[N+]([O-])c1ccc([C@@H]2CCN[P@](=O)(N(CCCl)CCCl)O2)cc1 | 5.74 | 4.19 | 36 |  |  |  |  |
| O=[N+]([O-])c1ccc([C@@H]2CCO[P@](=O)(N(CCCl)CCCl)N2)cc1 | 5.74 | 4.19 | 36 |  |  |  |  |
